Screening data deposited in PubChem BioAssay by several laboratories.
Autophagy HCS: alters autophagy in cells | MEF GFP-LC3 puncta imaging; test concentration mostly 10 µM | calls only at 10 µM (by protocol) | 190,000 compounds, 0.98% hits | AID 463193;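 active = percentage of spot-positive cells more than 3 SD above its plate mean, without a fluorescence outlier flag or 80% toxicity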;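 also: spot-positive cell cutoff set from DMSO-treated cells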
ROMK primary: modulates human ROMK potassium channel activity; Tet-inducible ROMK, thallium flux fluorescence; actives lie on both sides; B-score at 10 µM; P48048; 130,000 compounds, 2% hits; AID 1918;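 active = signal ratio slope over the read window, or its plate-corrected B-score, at least 3 SD from the plate mean, either direction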;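 also: B-score of the F/F0 ratio slope over 7 to 12 s after thallium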
Cl transport mod: modulators of human KCC2 chloride dependent transport. KCC2 cells, thallium flux FluoZin-2 fluorescence. B-score of Tl+ flux slope (higher = more flux/activation; lower = inhibition) at 10 µM. 190,000 compounds, 2.2% hits. AID 1456;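 active = thallium flux slope and its plate-corrected score both differing from the plate sample mean at a set confidence after two filtering rounds, in either direction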;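 also: slope of fluorescence scaled to starting intensity during 10 to 20 s after thallium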
DTT redox prof: compounds producing H2O2 with reducing agent – biochemical, NIH compound library profiling, artefact control for MLSCN library redox annotation, primary screen; 200,000 compounds, 0.03% hits; DTT-dependent redox cycling H2O2, phenol red/HRP absorbance; 100% = 100 µM peroxide control, 0% = buffer; activation, % at 10 µM; AID 878;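 active = activation of at least 50% relative to the plate's high and low controls in the primary single-dose screen; inactive = activation below 50%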;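 also: compound incubated with DTT at 0.8 mM final as the reducing agent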
Dynein cargo inh: dynein cargo transport inhibition. 220,000 compounds, 0.47% hits. z-score, hits read low. 3617.4 mouse cells, GR-EGFP nuclear translocation imaging; test concentration mostly 20 µM; stimulated with dexamethasone, 1 µM; active compounds read low;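 active = plate z-score of nuclear minus cytoplasmic receptor signal below a set negative limit, without overly bright fluorescence or cell loss, cut at about -3.5 in these data, passing the limit was not always enough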;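 also: z-score of nuclear minus cytoplasmic ring GR-EGFP intensity difference per well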
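Buffer or medium: Induction medium lacking tetracycline, stripped serum | Also added: Dexamethasone agonist, 1.0 µM final, for 30 min | Timing: 48 h induction, 1 h compound, 30 min dex at 37 °C | Detection: Formaldehyde fixation, Hoechst nuclear stain, 10x automated fluorescence imaging | Measure: Nuclear versus cytoplasmic GR-EGFP signal, averaged per well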
The depositor's hits bear a star; i = inactive; . = no result shown; + = active, no number. Most compounds without a hit are left out; they make up all but 4.1% or so of the library.

SMILES | Autophagy HCS | ROMK primary | Cl transport mod | DTT redox prof | Dynein cargo inh
C/C(=N\NC(=O)Cn1nc(C)c([N+](=O)[O-])c1C)c1ccco1 | . | . | -0.32 | . | -0.55
Cc1ccc(C)c(NC(=S)NNC(=O)c2csc3c2CCC(C)C3)c1 (stereo unspecified) | i | 1.5 | 21* | 0 | 1.9
O=C(Cc1cccs1)N1CCN=C1SCc1ccccc1F | + | . | . | -1 | -0.41
NS(=O)(=O)c1ccc(NC(=S)NCc2ccco2)cc1 | i | 0.41 | 0.16 | -1 | -0.28
CC1CC(=O)c2c(cc3c(-c4c(O)cc(O)c5c(O)c6c(cc45)OC(C)CC6=O)c(O)cc(O)c3c2O)O1 (stereo unspecified) | i | . | -6.1* | 2 | -1.7
Nc1[nH]ncc1-c1ccc(Cl)cc1 | + | -0.67 | -1.7 | 0 | -0.15
CC1(C)Cc2c(sc3nc(-c4ccccc4)oc(=O)c23)CO1 | i | 0.16 | 0.41 | 0 | 0.54
O=[N+]([O-])c1ccc(-c2cn(-c3ccc(Cl)cc3)c(=S)[nH]2)cc1 | i | . | 3.7* | 0 | 1.6
CSc1c2c(nc3ncnn13)CCC2 | i | 0.4 | 0.89 | 0 | 0.56
O=C1N/C(=C/c2ccc(Br)s2)C(=O)N1c1ccccc1 | + | 0.02 | -0.9 | -1 | -0.37
CN(Cc1nc(Cc2cccc(C(F)(F)F)c2)no1)C1CC(C)(C)NC(C)(C)C1 | i | -0.0019 | -0.7 | 0 | -1
N#CC1CC(c2ccccc2)Nc2cc(Cl)ccc2N1 (stereo unspecified) | . | -0.4 | -0.38 | . | 0.16
CCO[C@H]1OC(C(=O)N2CCCCCCC2)=C[C@@H](C)[C@@H]1CCCO | i | . | 0.12 | -1 | 3.1
O=C(OCCN1C(=O)c2cccc3c(N4CCOCC4)ccc(c23)C1=O)c1ccc(Cl)cc1 | i | . | i | 1 | 0.013
CCOC(=O)c1c(C)[nH]c(C(=O)OCC(=O)Nc2cc(C)ccc2OC)c1C | + | 0.0028 | . | 0 | 0.64
COC(=O)c1cn(CCOc2ccccc2)c2ccccc12 | + | -2.3 | . | -7 | -0.57
COc1ccccc1NC(=S)N1CCC(c2nc3cc(C)c(C)cc3[nH]2)CC1 | i | . | -0.81 | 3 | 0.15
NC1=NS(=O)(=O)NC1c1ccc(Br)cc1 (stereo unspecified) | i | 0.85 | -0.14 | 0 | -0.34
CCCOC(=O)/C(=C\c1ccc([N+](=O)[O-])o1)NC(=O)c1ccccc1 | + | 0.2 | 0.51 | 0 | -0.97
CCNC(=O)CON=C1c2ccccc2-c2ccccc21 | + | 0.99 | . | 0 | -0.053
COc1cccc(NC(=O)CSC2=C(C#N)C(c3ccco3)C3=C(CCCC3=O)N2)c1 (stereo unspecified) | + | 0.29 | -3 | -1 | 0.97
CC(=O)Nc1cccc(NC(=O)CSc2ccc(-c3cccnc3)nn2)c1 | + | 0.13 | 1.4 | -3 | 0.98
COc1cccc(C(O)c2cnc(C(C)C)n2C)c1 (stereo unspecified) | . | . | 0.47 | . | 1.6
O=C(CSc1cccc[n+]1[O-])c1cc2ccccc2o1 | i | -0.036 | 7.2* | 1 | -0.24
COc1cccc(OCC(=O)O)c1 | i | 0.23 | -0.049 | 0 | 0.2
SMILES | Autophagy HCS | ROMK primary | Cl transport mod | DTT redox prof | Dynein cargo inh
Cc1cccc(NC(=S)NNC(=O)c2csc3c2CCCC3)c1 | i | -1 | 21* | -9 | -1.1
Cc1cc(-c2c(C)[nH]n(-c3ccccc3)c2=O)n[nH]1 | i | -0.55 | 0.048 | -1 | -0.18
COc1ccc(-c2nn(-c3ccccc3)cc2C(=O)N2c3ccc(C)cc3C3CN(C)CCC32)cc1 (stereo unspecified) | + | -0.021 | -0.16 | -2 | 0.51
Cc1cc(=O)oc2c(CN3CC(C)OC(C)C3)c(O)c(Cl)cc12 (stereo unspecified) | i | -2.1 | -0.17 | 0 | -1.2
CCN(Cc1cc2ccccc2[nH]c1=O)C(=O)C1CCCCC1 | i | 1 | . | 0 | 0.85
Cc1[nH]n(-c2ccccc2)c(=O)c1N=Nc1nccs1 | i | 13* | 25* | 0 | 0.27
COc1ccc(-n2nc(C(=O)O)c3ccccc3c2=O)cc1 | i | 0.2 | 0.27 | 1 | -0.52
CCOC(=O)Cc1csc(N/C(=N/S(=O)(=O)c2cc(Br)ccc2OCC)c2ccccc2)n1 | i | . | 0.03 | 0 | -0.37
COc1ccccc1C1CC(=O)Nc2cc3c(cc21)OCCO3 (stereo unspecified) | + | . | 0.57 | 3 | 1.1
CCOC(=O)N1CCN(C(=O)c2ccc3c(=O)n(-c4ccc(OC)cc4OC)c(=S)[nH]c3c2)CC1 | i | -0.13 | 0.33 | 2 | -0.66
Cc1c(C2C(C#N)=C(N)N(c3cccc([N+](=O)[O-])c3)C3=C2C(=O)CCC3)cnn1C (stereo unspecified) | i | 1.2 | 1 | -1 | -1.1
O=[N+]([O-])c1ccc(-n2cccc2/C=N/Nc2nc(N3CCCCC3)nc(N3CCCCC3)n2)cc1 | i | 0.37 | . | 0 | -0.51
Cc1ccc(CNC(=O)CSc2nc3c(sc4ccccc43)c(=O)n2CCCN2CCCC2)cc1 | i | -2.2 | 1 | 0 | 1
O=C(CSc1ncnc2c1cnn2-c1ccc(Cl)cc1)NCc1ccc2c(c1)OCO2 | i | . | 21* | 0 | -0.68
COc1ccccc1NC(=O)c1oc2ccccc2c1NC(=O)c1cc(OC)c(OC)c(OC)c1 | + | . | 0.43 | 3 | -3.8
Cc1ccccc1Cc1c(C)nc2c(C(=O)N3CCN(Cc4ccc5c(c4)OCO5)CC3)cnn2c1C | i | -5.3* | -1.2 | 1 | -0.6
CCOC(=O)/C(=C/C=C1\Sc2cc(OCC)c(OCC)cc2N1CC)C(C)=O | + | . | i | -1 | 3.5
O=C(NC1CCN(Cc2ccccc2)CC1)c1ccc(S(=O)(=O)NCc2ccco2)cc1 | + | -0.054 | -0.67 | -1 | 1.6
O=C(O)CCC(=O)Nc1ccccc1C(=O)N1CCN(c2ccc(Cl)cc2)CC1 | i | -0.36 | 0.45 | 1 | 0.15
COn1c(SC(C)C)nc2ccccc2c1=O | i | . | 0.23 | 0 | -0.51
Cc1ccc(-c2n[nH]c(=S)n2/N=C/c2cccs2)cc1 | i | . | 18* | 0 | 0.77
Fc1cnc(N2CCOCC2)nc1N1CCc2ccccc21 | i | -2.8* | -3.3* | -1 | 0.37
C/C(=C\c1ccccc1)C(=O)NCc1ccco1 | i | 0.079 | 0.041 | -1 | 0.44
CC1=CC(=O)c2c(O)ccc(O)c2C1=O | i | . | -5.1* | 1 | -3.9*
